Here are results for two molecules from ChEMBL document CHEMBL4706553, “Discovery of potent small molecule PROTACs targeting mutant EGFR” (Eur J Med Chem, 2020).

SMILES strings stand for the structures. Active and inactive are the calls of the source.

For assay [1], the target named is von Hippel-Lindau disease tumor suppressor/Epidermal growth factor receptor (Homo sapiens, UniProt P00533+P40337). Nature of the assay: Protac activity at VHL/EGFR del19 mutant in human HCC827 cells assessed as induction of EGFR degradation measured after 24 hrs by Western blot analysis. Type of assay: cell-based. The essentials:
(§1)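 HCC827 cells seeded at 0.5–1 × 10⁶ per well, grown 24 h, then treated at the stated concentrations for 24 h. EGFR^del19 level by Western blot with anti-EGFR antibody and β-actin loading control.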
Background: A western blot detects proteins with antibodies after separation by electrophoresis.

Assay [2] relates to Protein cereblon/Epidermal growth factor receptor (Homo sapiens), P00533+Q96SW2 [UNDEFINED MUTATION]. Nature of the assay: Protac activity at CRBN/EGFR del19 mutant in human HCC827 cells assessed as induction of EGFR degradation at 333 nM measured after 24 hrs by Western blot analysis. Type of assay: cell-based. The essentials:
as §1

In assay [3] the test system is HepG2. As to the kind of experiment: Antiproliferative activity against human HepG2 cells expressing VEGFR2 assessed as cell growth inhibition measured after 72 hrs by MTT assay. Type of assay: functional, cell-based. The following applies: HepG2, 72 h. The essentials:
(§2)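 Cells were seeded at 3000–8000/well and allowed 24 h, then exposed to serial compound concentrations for 72 h. MTT (5 mg/mL stock in PBS) was added for 4 h, supernatant removed and DMSO added. IC50, defined as 50% growth inhibition, was derived by nonlinear regression (log inhibitor vs response).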
For orientation: Formazan colour is commonly taken as a measure of viable cells.

Assay [4] has as its system Protein cereblon/Epidermal growth factor receptor (Homo sapiens), P00533+Q96SW2 [UNDEFINED MUTATION]. Nature of the assay: Protac activity at CRBN/EGFR del19 mutant in human HCC827 cells assessed as induction of EGFR degradation at 0.033 uM pretreated with ubiquitination inhibitor, MLN4924 for 2 hrs followed by incubation with compound for 24 hrs by Western blot analysis. Type of assay: cell-based.

For assay [5] the test system is unchanged. As to the kind of experiment: Protac activity at CRBN/EGFR del19 mutant in human HCC827 cells assessed as induction of EGFR degradation at 0.033 uM pretreated with EGFR inhibitor, F for 2 hrs followed by incubation with compound for 24 hrs by Western blot analysis. Type of assay: cell-based.
Assay [6] has as its system NCI-H1975. As to the kind of experiment: Antiproliferative activity against human H1975 cells expressing EGFR L858R/T790M mutant assessed as cell growth inhibition measured after 72 hrs by MTT assay. The class given is functional, cell-based. To be noted: NCI-H1975, 72 h. Summed up: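 MTT assay on H1975 cells grown in RPMI-1640 with 10% heat-inactivated FBS and 1% penicillin-streptomycin at 37 °C and 5% CO₂. Cells were seeded at 3000–8000 per well and left 24 h, then exposed to a concentration series for 72 h. MTT (5 mg/mL stock in PBS) was added for 4 h, supernatant removed and formazan dissolved in DMSO. IC50 was fitted by nonlinear regression (log inhibitor vs response).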

The subject of assay [7] is Protein cereblon/Epidermal growth factor receptor (Homo sapiens), P00533+Q96SW2 [UNDEFINED MUTATION]. As to the kind of experiment: Protac activity at CRBN/EGFR del19 mutant in human HCC827 cells assessed as induction of EGFR degradation at 33 nM by Western blot analysis. The class given is cell-based. The following applies: time 12-72 hrs, TDE = time-dependent effect. Summed up: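 Time course in HCC827 cells at 33 nM, with protein harvested at each stated time point. EGFR^del19 detected by Western blot.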

Assay [8] shares this test system. As to the kind of experiment: Protac activity at CRBN/EGFR del19 mutant in human HCC827 cells assessed as induction of EGFR degradation at 33 nM incubated for 24 hrs measured following compound wash-out for 24 to 48 hrs by Western blot analysis. The class given is cell-based. Summed up:
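HCC827 cells (RPMI-1640, 10% heat-inactivated FBS, 1% sodium pyruvate, 1% glutamine, 37 °C, 5% CO₂) treated at 33 nM for 24 h. Medium then replaced with compound-free medium, and protein harvested at the stated times. EGFR read by Western blot; n = 2.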

Assay [9] has the same test system. As to the kind of experiment: Protac activity at CRBN/EGFR del19 mutant in human HCC827 cells assessed as induction of EGFR degradation at 0.033 uM pretreated with proteasome inhibitor, MG132 for 2 hrs followed by incubation with compound for 24 hrs by Western blot analysis. The class given is cell-based.
In assay [10] the target is T1, Protein cereblon/Epidermal growth factor receptor (Homo sapiens, UniProt P00533+Q96SW2). As to the kind of experiment: Protac activity at CRBN/EGFR in human A431 cells assessed as induction of degradation of EGFR at 0.1 to 3.3 uM incubated for 48 hrs by Western blot analysis. The class given is cell-based. The following applies: A-431, dose 0.1-3.3 µM.
Target sequence in this assay (P00533 25-1210 limits assumed): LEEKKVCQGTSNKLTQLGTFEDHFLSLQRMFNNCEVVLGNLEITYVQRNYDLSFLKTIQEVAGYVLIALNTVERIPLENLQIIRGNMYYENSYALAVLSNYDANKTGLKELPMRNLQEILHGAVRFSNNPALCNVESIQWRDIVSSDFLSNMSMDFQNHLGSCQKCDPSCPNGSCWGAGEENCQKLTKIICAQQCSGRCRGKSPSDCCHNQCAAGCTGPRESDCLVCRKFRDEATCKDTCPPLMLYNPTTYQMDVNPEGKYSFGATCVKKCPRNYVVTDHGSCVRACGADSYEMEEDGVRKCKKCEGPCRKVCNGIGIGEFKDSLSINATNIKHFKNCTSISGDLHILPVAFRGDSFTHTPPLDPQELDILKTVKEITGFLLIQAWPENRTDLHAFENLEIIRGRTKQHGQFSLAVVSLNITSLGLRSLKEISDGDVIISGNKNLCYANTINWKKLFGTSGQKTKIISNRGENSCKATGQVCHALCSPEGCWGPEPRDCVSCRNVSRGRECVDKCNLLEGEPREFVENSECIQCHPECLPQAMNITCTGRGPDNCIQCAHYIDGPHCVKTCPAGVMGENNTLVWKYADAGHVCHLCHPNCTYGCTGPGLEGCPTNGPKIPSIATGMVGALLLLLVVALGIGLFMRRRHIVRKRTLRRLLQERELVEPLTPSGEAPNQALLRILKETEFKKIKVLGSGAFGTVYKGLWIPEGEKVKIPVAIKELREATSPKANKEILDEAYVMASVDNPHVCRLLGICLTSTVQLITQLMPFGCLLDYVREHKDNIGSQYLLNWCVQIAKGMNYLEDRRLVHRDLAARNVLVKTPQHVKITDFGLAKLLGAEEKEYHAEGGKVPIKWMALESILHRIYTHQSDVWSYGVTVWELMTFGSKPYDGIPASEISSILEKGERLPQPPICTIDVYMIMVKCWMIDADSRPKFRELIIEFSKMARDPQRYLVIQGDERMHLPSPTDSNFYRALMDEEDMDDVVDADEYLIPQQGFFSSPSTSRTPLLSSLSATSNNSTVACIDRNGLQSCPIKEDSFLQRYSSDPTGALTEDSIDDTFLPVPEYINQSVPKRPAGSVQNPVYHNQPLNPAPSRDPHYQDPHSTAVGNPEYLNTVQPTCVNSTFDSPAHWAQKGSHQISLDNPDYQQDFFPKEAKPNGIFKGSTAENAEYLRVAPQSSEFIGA
Target sequence in this assay (Q96SW2 whole entry partner): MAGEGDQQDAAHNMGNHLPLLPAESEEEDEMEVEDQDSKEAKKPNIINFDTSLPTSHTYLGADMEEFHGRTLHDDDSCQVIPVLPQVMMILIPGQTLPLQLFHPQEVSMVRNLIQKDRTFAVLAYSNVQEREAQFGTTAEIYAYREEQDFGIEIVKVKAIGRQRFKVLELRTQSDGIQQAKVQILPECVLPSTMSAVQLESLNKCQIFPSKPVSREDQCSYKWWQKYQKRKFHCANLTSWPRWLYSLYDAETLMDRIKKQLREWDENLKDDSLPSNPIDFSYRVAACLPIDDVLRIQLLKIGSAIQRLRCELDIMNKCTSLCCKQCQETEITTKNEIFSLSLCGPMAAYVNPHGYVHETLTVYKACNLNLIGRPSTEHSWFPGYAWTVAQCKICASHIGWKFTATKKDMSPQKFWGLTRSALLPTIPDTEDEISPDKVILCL
In assay [11] the test system is Protein cereblon/Epidermal growth factor receptor (Homo sapiens), P00533+Q96SW2 [UNDEFINED MUTATION]. Nature of the assay: Protac activity at CRBN/EGFR del19 mutant in human HCC827 cells assessed as maximal induction of EGFR degradation at 33 nM measured after 48 hrs by Western blot analysis. The class given is cell-based. Summed up: (§3)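 HCC827 cells seeded at 0.5–1 × 10⁶ per well, then treated at the stated concentrations for 48 h. EGFR by Western blot; n = 3. DC₅₀ (concentration giving 50% EGFR loss) by nonlinear regression, log(inhibitor) vs response.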

The test system is the same in assay [12]. As to the kind of experiment: Protac activity at CRBN/EGFR del19 mutant in human HCC827 cells assessed as induction of EGFR degradation at 33 nM measured after 24 hrs by Western blot analysis. Type of assay: cell-based. Summed up:
as §1

The test system is the same in assay [13]. Nature of the assay: Protac activity at CRBN/EGFR del19 mutant in human HCC827 cells assessed as induction of EGFR degradation at 0.033 uM pretreated with autophagy inhibitor, chloroquine for 2 hrs followed by incubation with compound for 24 hrs by Western blot analysis. The class given is cell-based.
Assay [14] has as its system A-431. Nature of the assay: Antiproliferative activity against human A431 cells expressing wild type EGFR assessed as cell growth inhibition measured after 72 hrs by MTT assay. Type of assay: functional, cell-based. To be noted: A-431, 72 h. The essentials:
as §2

Assay [15] concerns HCC827. As to the kind of experiment: Antiproliferative activity against human HCC827 cells expressing EGFR del19 mutant assessed as cell growth inhibition measured after 72 hrs by MTT assay. To be noted: HCC827, 72 h. The class given is functional, cell-based. The essentials: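 HCC827 cells were kept in RPMI-1640 with 10% heat-inactivated FBS, 1% sodium pyruvate, 1% glutamine and 1% penicillin-streptomycin at 37 °C and 5% CO₂, seeded at 3000–8000/well and rested 24 h. Compounds were applied as a concentration series for 72 h. MTT (5 mg/mL stock in PBS) was given for 4 h, then medium was removed and DMSO added. IC50 came from nonlinear regression (log inhibitor vs response).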

Assay [16] relates to Protein cereblon/Epidermal growth factor receptor (Homo sapiens), P00533+Q96SW2 [UNDEFINED MUTATION]. As to the kind of experiment: Protac activity at CRBN/EGFR del19 mutant in human HCC827 cells assessed as induction of EGFR degradation at 0.033 uM pretreated with CRBN ligand, lenalidomide for 2 hrs followed by incubation with compound for 24 hrs by Western blot analysis. The class given is cell-based.

In assay [17] the target is T1, Protein cereblon/Epidermal growth factor receptor. Nature of the assay: Protac activity at CRBN/EGFR del19 mutant in human HCC827 cells assessed as induction of EGFR degradation measured after 48 hrs by Western blot analysis. Type of assay: cell-based. The essentials: as §3
Target sequence in this assay (P00533 whole entry, looked up, stated change not applied): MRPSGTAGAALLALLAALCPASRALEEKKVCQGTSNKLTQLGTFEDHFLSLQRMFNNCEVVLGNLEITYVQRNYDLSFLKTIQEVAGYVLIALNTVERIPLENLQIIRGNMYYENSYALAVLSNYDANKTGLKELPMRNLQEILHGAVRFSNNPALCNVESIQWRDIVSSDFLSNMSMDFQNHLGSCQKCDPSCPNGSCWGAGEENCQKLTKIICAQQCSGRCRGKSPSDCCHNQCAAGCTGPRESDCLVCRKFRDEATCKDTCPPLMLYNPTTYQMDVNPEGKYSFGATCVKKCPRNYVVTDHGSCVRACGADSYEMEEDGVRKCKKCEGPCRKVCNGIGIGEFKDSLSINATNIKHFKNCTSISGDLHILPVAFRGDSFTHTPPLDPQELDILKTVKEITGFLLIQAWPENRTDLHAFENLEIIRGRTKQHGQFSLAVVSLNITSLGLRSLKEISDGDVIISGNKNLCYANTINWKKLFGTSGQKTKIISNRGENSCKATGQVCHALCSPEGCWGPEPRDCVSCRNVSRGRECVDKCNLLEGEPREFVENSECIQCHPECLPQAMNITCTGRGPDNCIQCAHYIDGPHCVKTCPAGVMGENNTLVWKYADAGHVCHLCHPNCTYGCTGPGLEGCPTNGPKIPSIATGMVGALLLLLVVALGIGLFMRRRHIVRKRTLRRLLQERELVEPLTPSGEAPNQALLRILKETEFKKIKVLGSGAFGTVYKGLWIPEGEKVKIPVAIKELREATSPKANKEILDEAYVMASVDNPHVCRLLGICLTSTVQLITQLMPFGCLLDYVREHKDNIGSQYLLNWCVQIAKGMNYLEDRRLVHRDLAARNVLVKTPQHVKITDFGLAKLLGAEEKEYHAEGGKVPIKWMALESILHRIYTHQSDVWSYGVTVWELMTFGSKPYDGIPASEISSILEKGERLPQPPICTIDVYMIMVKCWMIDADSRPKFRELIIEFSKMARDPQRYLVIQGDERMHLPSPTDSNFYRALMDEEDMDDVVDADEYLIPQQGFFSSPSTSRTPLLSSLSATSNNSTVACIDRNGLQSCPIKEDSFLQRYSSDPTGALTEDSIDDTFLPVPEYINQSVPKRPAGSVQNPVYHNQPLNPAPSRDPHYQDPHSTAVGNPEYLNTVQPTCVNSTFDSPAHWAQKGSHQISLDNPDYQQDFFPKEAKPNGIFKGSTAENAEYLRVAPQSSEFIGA
Target sequence in this assay (Q96SW2 whole entry, looked up, stated change not applied): as the sequence (Q96SW2 whole entry partner) above

Sequence of Protein cereblon/Epidermal growth factor receptor (Homo sapiens), P00533+Q96SW2 [UNDEFINED MUTATION] (P00533 whole entry, looked up, stated change not applied): as the sequence (P00533 whole entry, looked up, stated change not applied) above
Sequence of Protein cereblon/Epidermal growth factor receptor (Homo sapiens), P00533+Q96SW2 [UNDEFINED MUTATION] (Q96SW2 whole entry, looked up, stated change not applied): as the sequence (Q96SW2 whole entry partner) above

Broadly, the DC50 is the midpoint of the concentration-degradation curve. Turning to `COc1cc2ncnc(Nc3ccc(F)c(Cl)c3)c2cc1OCCCCCOCCOCCC(=O)N[C@H](C(=O)N1C[C@H](O)C[C@H]1C(=O)NCc1ccc(-c2scnc2C)cc1)C(C)(C)C`, the DC50 in assay [1] worked out at 11.7 nM.

As usually defined, the IC50 is the concentration that gives 50% inhibition. As to `CN(CCOCCOCCOCCN1CCN(c2ccc(Nc3ncc4nc(Nc5ccccc5)n(C5CCCC5)c4n3)cc2)CC1)CC(=O)Nc1cccc2c1CN(C1CCC(=O)NC1=O)C2=O` (configuration not stated), the result in assay [2], in [4], in [5], in assay [8], in assay [10] and in assay [13] was inactive. Also, in assay [16], the outcome was inactive. For the same molecule, the IC50 was > 5000 nM in [3], 3180 nM in [6], 1860 nM in assay [14] and 2 nM in assay [15]. The Activity entry in [7] is “Tde”. Also, the outcome in assay [9] and in [12] was Active. For the same molecule, in assay [11], the Emax stood at 82%. For the same molecule, the DC50 in assay [17] was found to be 1.91 nM.
